Key:
MCF7 [1] = assay: Potentiation of vinblastine-induced cytotoxicity against vinblastine-sensitive human MCF7 cells assessed as fold reduction in vinblastine IC50 at 25 ug/ml after 72 hrs by SRB assay relative to vinblastine alone; type: functional
Procedure, shortened: (§1)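 Modulation assay in sensitive MCF-7 or resistant MCF-7/Vin cells. Cells received vinblastine at 0.00064−10 μg/mL, alone or with glycolipid at 25 or 5 μg/mL, for 72 h. Read-out was SRB, and vinblastine IC50 was derived as in the cytotoxicity assay. Reversal fold = IC50 of vinblastine alone / IC50 with glycolipid. Reserpine at 5 μg/mL served as positive control. Values are mean ± SD of three independent experiments.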

Homo sapiens [2] = organism: Homo sapiens; assay: (§2) Inhibition of multidrug resistance efflux pump in multidrug resistant human MCF7 cells cultured in vinblastine free medium assessed as potentiation of vinblastine-induced cytotoxicity by measuring fold reduction in vinblastine IC50 at 25 ug/ml after 72 hrs by SRB assay relative to vinblastine alone
Procedure, shortened: (§3)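 MCF-7/Vin− cells were a stock of the resistant line maintained in vinblastine-free medium.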

HeLa = assay: Cytotoxicity against human HeLa cells assessed as growth inhibition after 72 hrs by SRB assay; type: functional, cell-based
Procedure, shortened: (§4)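 Cells in log phase, grown in RPMI 1640 with 10% FBS at 37 °C, 5% CO2, humidified, were exposed in triplicate to test samples at 0.2−25 μg/mL for 72 h. Growth was read by sulforhodamine B staining. IC50 is the concentration giving 50% growth inhibition relative to untreated control, taken from a semilog plot of concentration (μg/mL) against % inhibition. Vinblastine served as positive control.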

MDA-MB-231 = assay: Cytotoxicity against human MDA-MB-231 cells assessed as growth inhibition after 72 hrs by SRB assay; type: functional, cell-based; conditions: MDA-MB-231, 72 h; procedure, shortened: as §4
Homo sapiens [3] = organism: Homo sapiens; assay: as §2, with “containing” for “free”
Procedure, shortened: (§5)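 MCF-7/Vin+ resistant cells were kept in medium containing 0.192 μg/mL vinblastine to hold resistance.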

MCF7 [4] = assay: Cytotoxicity against vinblastine-sensitive human MCF7 cells assessed as growth inhibition after 72 hrs by SRB assay; type: functional, cell-based; conditions: MCF7, 72 h; procedure, shortened: as §4
HCT-15 = assay: Cytotoxicity against human HCT15 cells assessed as growth inhibition after 72 hrs by SRB assay; type: functional, cell-based; conditions: HCT-15, 72 h; procedure, shortened: as §4
MCF7 [5] = assay: Cytotoxicity against multidrug resistant human MCF7 cells cultured in vinblastine free medium assessed as growth inhibition after 72 hrs by SRB assay; type: functional, cell-based; conditions: MCF7, 72 h; procedure, shortened: as §4
HCT-116 = assay: Cytotoxicity against human HCT116 cells assessed as growth inhibition after 72 hrs by SRB assay; type: functional, cell-based; conditions: HCT-116, 72 h; procedure, shortened: as §4
MCF7 [6] = assay: Cytotoxicity against multidrug resistant human MCF7 cells cultured in vinblastine containing medium assessed as growth inhibition after 72 hrs by SRB assay; type: functional, cell-based; conditions: MCF7, 72 h; procedure, shortened: as §4
MCF7 [7] = assay: Potentiation of vinblastine-induced cytotoxicity against vinblastine-sensitive human MCF7 cells assessed as fold reduction in vinblastine IC50 at 5 ug/ml after 72 hrs by SRB assay relative to vinblastine alone; type: functional; procedure, shortened: as §1
Homo sapiens [8] = organism: Homo sapiens; assay: (§6) Inhibition of multidrug resistance efflux pump in multidrug resistant human MCF7 cells cultured in vinblastine free medium assessed as potentiation of vinblastine-induced cytotoxicity by measuring fold reduction in vinblastine IC50 at 5 ug/ml after 72 hrs by SRB assay relative to vinblastine alone; procedure, shortened: as §3
Homo sapiens [9] = organism: Homo sapiens; assay: as §6, with “containing” for “free”; procedure, shortened: as §5

SMILES	fold change (FC) (MCF7 [1])	fold change (FC) (Homo sapiens [2])	IC50 (HeLa)	IC50 (MDA-MB-231)	fold change (FC) (Homo sapiens [3])	IC50 (MCF7 [4])	IC50 (HCT-15)	IC50 (MCF7 [5])	IC50 (HCT-116)	IC50 (MCF7 [6])	fold change (FC) (MCF7 [7])	fold change (FC) (Homo sapiens [8])	fold change (FC) (Homo sapiens [9])
C/C=C(\C)C(=O)O[C@H]1[C@@H]2O[C@H]3[C@H](O[C@@H](CCC)CCCCCCCCCC(=O)O[C@@H]4[C@@H](O)[C@H](C)O[C@@H](O[C@H]5[C@H](O)[C@@H](C)O[C@@H](O[C@H]([C@H]1O)[C@H](C)O2)[C@@H]5O[C@@H]1O[C@@H](C)[C@H](O)[C@@H](O)[C@H]1OC(=O)[C@H](C)[C@@H](C)O)[C@@H]4O)O[C@H](C)[C@@H](O)[C@@H]3O	37	283	> 20 µM	> 20 µM	3	> 20 µM	> 20 µM	> 20 µM	> 20 µM	> 20 µM	–	–	–
CCC[C@H]1CCCCCCCCCC(=O)O[C@H]2[C@H](O[C@H]3[C@H](O)[C@@H](C)O[C@@H](O[C@H]4[C@H](O1)O[C@H](C)[C@@H](O)[C@@H]4O)[C@@H]3O[C@@H]1O[C@@H](C)[C@H](OC(C)=O)[C@@H](O)[C@H]1O)O[C@H](C)[C@@H](O)[C@@H]2OC(=O)[C@H](C)[C@@H](C)O	34	322	> 20 µM	> 20 µM	201	> 20 µM	> 20 µM	> 20 µM	> 20 µM	> 20 µM	–	–	–
CC[C@]1(O)C[C@@H]2CN(CCc3c([nH]c4ccccc34)[C@@](C(=O)OC)(c3cc4c(cc3OC)N(C)[C@H]3[C@@](O)(C(=O)OC)[C@H](OC(C)=O)[C@]5(CC)C=CCN6CC[C@]43[C@@H]65)C2)C1 [VINBLASTINE]	–	–	0.002 µM	0.01 µM	–	0.06 µM	0.06 µM	1.1 µM	0.05 µM	1.3 µM	–	–	–
COc1cc([C@@H]2c3cc4c(cc3[C@H](O)[C@H]3COC(=O)[C@H]23)OCO4)cc(OC)c1OC [PODOFILOX]	–	–	–	–	–	0.02 µM	–	0.2 µM	–	0.3 µM	–	–	–
C/C=C(\C)C(=O)O[C@@H]1[C@H](O)[C@@H](O)[C@H](O[C@@H]2[C@@H](O)[C@@H](OC(=O)/C(C)=C/C)[C@H](O[C@H]3[C@@H]4O[C@H]5[C@H](O[C@@H](CCC)CCCCCCCCCC(=O)O[C@H]3[C@H](O)[C@@H](CO)O4)O[C@H](C)[C@@H](O)[C@@H]5O)O[C@H]2C)O[C@@H]1C	>87	5	17.4 µM	> 20 µM	> 2520	15.1 µM	14.3 µM	> 20 µM	15.1 µM	> 20 µM	–	–	–
COc1cc2c(c(OC)c1OC)-c1ccc(OC)c(=O)cc1[C@@H](NC(C)=O)CC2 [COLCHICINE]	–	–	–	–	–	0.05 µM	–	2.8 µM	–	2.8 µM	–	–	–
C/C=C(\C)C(=O)O[C@@H]1[C@H](O)[C@@H](O)[C@H](O[C@@H]2[C@@H](O)[C@@H](OC(=O)/C(C)=C/C)[C@H](O[C@H]3[C@@H]4O[C@H]5[C@H](O[C@@H](CCCCC)CCCCCCCCCC(=O)O[C@H]3[C@H](O)[C@@H](CO)O4)O[C@H](C)[C@@H](O)[C@@H]5O)O[C@H]2C)O[C@@H]1C	>87	> 1980	9.6 µM	11.6 µM	> 2520	8 µM	9.8 µM	16.3 µM	15.9 µM	17 µM	–	–	–
CC[C@@]1(O)C(=O)OCc2c1cc1n(c2=O)Cc2cc3ccccc3nc2-1 [CAMPTOTHECIN]	–	–	–	–	–	< 0.0018 µM	–	< 0.0018 µM	–	< 0.0018 µM	–	–	–
COC(=O)[C@H]1[C@H]2C[C@@H]3c4[nH]c5cc(OC)ccc5c4CCN3C[C@H]2C[C@@H](OC(=O)c2cc(OC)c(OC)c(OC)c2)[C@@H]1OC [RESERPINE]	–	–	–	–	–	–	–	–	–	–	11	20	3
CCC[C@H]1CCCCCCCCCC(=O)O[C@H]2[C@H](OC[C@H]3O[C@@H](O[C@H]4[C@H](O1)O[C@H](C)[C@@H](O)[C@@H]4O)[C@H](O[C@@H]1O[C@@H](C)[C@H](OC(C)=O)[C@@H](O)[C@H]1O)[C@@H](O)[C@@H]3O)O[C@H](C)[C@@H](O)[C@@H]2OC(=O)[C@H](C)[C@@H](C)O	4	1	> 20 µM	> 20 µM	2	> 20 µM	> 20 µM	> 20 µM	> 20 µM	> 20 µM	–	–	–
Cc1c2ccncc2c(C)c2c1[nH]c1ccccc12 [ELLIPTECINE]	–	–	–	–	–	–	–	1.6 µM	–	2 µM	–	–	–
C/C=C(\C)C(=O)O[C@H]1[C@H](O[C@H]2[C@@H]3O[C@H]4[C@H](O[C@@H](CCC)CCCCCCCCCC(=O)O[C@H]5[C@H](O[C@H]6[C@H](OC[C@@H](O3)[C@@H](O)[C@@H]2O)O[C@H](C)[C@@H](O)[C@@H]6O)O[C@@H](C)[C@H](O)[C@H]5O)O[C@H](C)[C@@H](O)[C@@H]4O)O[C@@H](C)[C@H](O)[C@H]1O	4	1700	> 20 µM	> 20 µM	3	> 20 µM	> 20 µM	> 20 µM	> 20 µM	> 20 µM	–	–	–

Reference: ChEMBL document CHEMBL3994597, “Resin Glycosides from Ipomoea alba Seeds as Potential Chemosensitizers in Breast Carcinoma Cells” (J Nat Prod, 2016)
